Measured values from different studies.
Compare with care: the assays were run in different laboratories.
Target: Tyrosine-protein kinase receptor UFO (AXL, Homo sapiens, UniProt P30530)
Residues used in one study (P30530 26-894): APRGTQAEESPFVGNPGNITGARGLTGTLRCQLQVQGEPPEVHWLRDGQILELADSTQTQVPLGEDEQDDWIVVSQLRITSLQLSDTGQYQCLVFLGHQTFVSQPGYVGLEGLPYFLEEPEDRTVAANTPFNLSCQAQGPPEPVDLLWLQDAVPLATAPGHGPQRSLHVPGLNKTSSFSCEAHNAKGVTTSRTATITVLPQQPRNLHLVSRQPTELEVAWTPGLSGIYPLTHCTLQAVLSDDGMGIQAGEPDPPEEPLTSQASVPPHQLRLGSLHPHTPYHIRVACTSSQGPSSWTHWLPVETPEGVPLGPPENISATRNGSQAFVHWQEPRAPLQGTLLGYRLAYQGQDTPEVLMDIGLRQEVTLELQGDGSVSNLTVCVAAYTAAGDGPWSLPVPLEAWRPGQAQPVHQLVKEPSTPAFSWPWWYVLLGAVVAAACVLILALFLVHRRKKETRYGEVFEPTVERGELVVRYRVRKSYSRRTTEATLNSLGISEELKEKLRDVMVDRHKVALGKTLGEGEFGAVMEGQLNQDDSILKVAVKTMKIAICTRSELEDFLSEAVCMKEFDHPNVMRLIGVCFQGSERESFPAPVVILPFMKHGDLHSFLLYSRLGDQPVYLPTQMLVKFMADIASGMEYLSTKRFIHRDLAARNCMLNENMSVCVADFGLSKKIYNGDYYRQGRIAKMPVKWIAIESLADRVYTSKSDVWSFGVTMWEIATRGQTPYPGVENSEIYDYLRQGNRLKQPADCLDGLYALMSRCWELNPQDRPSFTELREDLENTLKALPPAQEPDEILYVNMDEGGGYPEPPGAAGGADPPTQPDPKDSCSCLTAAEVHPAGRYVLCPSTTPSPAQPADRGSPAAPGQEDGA

SMILES | test | conditions | remaining binding [%]
CCc1ccccc1C(=O)Nc1n[nH]c2c(C)c(F)c(C3C(C#N)=C(C)N(C)C(C)=C3C#N)cc12 | binding, competition with immobilised ligand | 1 µM | 100
CCN1CCN(Cc2ccc(C(=O)Nc3ccc(C)c(Oc4ccc5c(c4)CC(=O)N5)c3)cc2C(F)(F)F)CC1 | binding, competition with immobilised ligand | 1 µM | 98
C[C@H]1CCN(c2nccc(-c3cnn4ncccc34)n2)C1 | binding | 1 µM | 49
COc1cccc(CNC(=O)c2nc3scc(COCc4ccc(C(=O)O)cc4)c3c(=O)[nH]2)c1 | cell-free assay, competition with immobilised ligand | 1 µM | 84.2
N[C@H]1CCN(c2nccc(-c3cnn4ncccc34)n2)C1 | binding | 1 µM | 97
CO[C@@H](C)c1c(Nc2ccc([C@@H](N(C)C(=O)C3CCS(=O)(=O)CC3)C(F)(F)F)cc2)cnc2cc(Cl)nn12 | cell-free assay, competition with immobilised ligand | 1 µM | 77
COc1cnc(Nc2cccc(S(N)(=O)=O)c2)nc1N1CCN(c2ccccc2)C(=O)C1 | binding, competition with immobilised ligand | 1 µM | 94
c1cncc(-c2cccc(Nc3nccc(NC4CCCCC4)n3)c2)c1 | binding, competition with immobilised ligand | 10 µM | 4
COc1ncc2cc3ccccc3nc2c1C#N | cell-free assay, competition with immobilised ligand | 5 µM | 92
O=C(c1ccc(Nc2ncc(Cl)c(-c3cc4ccccc4s3)n2)cc1)N1CCC(N2CCCC2)CC1 | binding, competition with immobilised ligand | 1 µM | 1.4
C[C@H](c1ccc(F)cc1)N(Cc1cccc(C(=O)O)c1)C(=O)c1cnc2ccccc2c1 | cell-free assay, competition with immobilised ligand | 1 µM | 100
CC1CCCN1c1nccc(-c2cnn3ncccc23)n1 (stereo not drawn) | binding | 1 µM | 100
CNC(=O)c1ccc(Nc2ncc(C(F)(F)F)c(NCc3nccnc3N(C)S(C)(=O)=O)n2)cc1 | cell-free assay, competition with immobilised ligand | 0.1 µM | 51
c1cnn2ncc(-c3ccnc(N4CCC45COC5)n3)c2c1 | binding | 1 µM | 74
O=C(c1ccc(Nc2ncc(Cl)c(-c3ccc(Cl)s3)n2)cc1)N1CCC(N2CCCC2)CC1 | binding, competition with immobilised ligand | 1 µM | 28
CN(CCCC(F)(F)F)c1nccc(-c2cnn3ncccc23)n1 | binding | 1 µM | 75
O=C(NCC1CCOCC1)c1n[nH]cc1NC(=O)c1c(F)cccc1F | binding, competition with immobilised ligand | 1 µM | 91
FC(F)(F)Oc1cccc(-c2cnc3ccc(-c4ccncc4)nn23)c1 | cell-free assay, competition with immobilised ligand | 5 µM | 74
CN(c1nccc(-c2cnn3ncccc23)n1)C1CC1 | binding | 1 µM | 78
Cc1cnc(Nc2ccc(C(=O)N3CCC(N4CCCC4)CC3)cc2)nc1-c1cc2ccccc2s1 | binding, competition with immobilised ligand | 1 µM | 1
CN([C@@H]1CCc2c(CC(=O)O)c3cc(S(C)(=O)=O)ccc3n2C1)S(=O)(=O)c1ccc(F)cc1 | cell-free assay, competition with immobilised ligand | 1 µM | 100
C[C@@H]1CN(c2ccc3ncc(-c4ccc5[nH]nc(C6CC6)c5c4)n3n2)C[C@H](C)O1 | binding, competition with immobilised ligand | 50 nM | 95
Nc1ncc2c(n1)-c1c([nH]c3ccc(C#CC4CC4)cc13)CCCC2 | binding, competition with immobilised ligand | 1 µM | 87
C[C@H](c1ccnc(Nc2nc3ccc(-c4cc(N(C)C)ncn4)cc3[nH]2)c1)N1CCN(C(=O)CC(F)(F)F)CC1 | cell-free assay, competition with immobilised ligand | 0.1 µM | 100
